# Results: ChEMBL document CHEMBL1142960, “Synthesis and structure-activity relationships for 2,4-dinitrobenzamide-5-mustards as prodrugs for the Escherichia coli nfsB nitroreductase in gene therapy” (J Med Chem, 2007)
# Legend:
# [1] = test system: V79; experiment: Clonogenic survival of V79 NTRoua cells after 5 hrs by MCL assay; assay type: functional, Cricetulus griseus
# [2] = test system: WiDr; experiment: Antiproliferative activity against human wild type WiDr NTR-ve cells after 18 hrs; assay type: functional, cell-based
# [3] = test system: WiDr; experiment: Selectivity ratio of IC50 for WiDr NTR-ve cells to IC50 for WiDr NTRneo cells; assay type: functional, Homo sapiens
# [4] = test system: EMT6; experiment: Antitumor activity against mixed mouse EMT6/EMT6 NTRpuro cells injected in CD1 nude mouse assessed as cell kill at 560 umol/kg, ip in DMA/PEG after 18 hrs; assay type: functional
# [5] = Antiproliferative activity against human wild type Skov3 NTR-ve cells after 18 hrs; assay type: functional, cell-based
# [6] = Antiproliferative activity against human Skov3 NTRneo cells after 18 hrs; assay type: functional, cell-based; conditions: SK-OV-3, 18 h
# [7] = Partition coefficient at pH 7.4 by shake-flask method; assay type: physicochemical; conditions: octanol/water
# Procedure, shortened: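 Octanol-water partition coefficient by shake-flask at pH 7.4, reported with SEM.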
# [8] = test system: V79; experiment: Selectivity ratio of IC50 for V79 NTR-ve cells to IC50 for V79 NTRpuro cells; assay type: functional, Cricetulus griseus
# [9] = Toxicity in ip dosed CD1 nude mouse in DMA/PEG; assay type: organism-based; conditions: in vivo
# Procedure, shortened: (§1)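 Maximum tolerated dose (MTD) determined in CD-1 nude mice after a single i.p. injection of prodrug, given in the vehicle named in each line.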
# [10] = Selectivity ratio of IC50 for Skov3 NTR-ve cells to IC50 for Skov3 NTRneo cells; assay type: functional, Homo sapiens
# [11] = test system: EMT6; experiment: Selectivity ratio of IC50 for EMT6 NTR-ve cells to IC50 forEMT6 NTRpuro cells; assay type: functional, Mus musculus
# [12] = test system: V79; experiment: Antiproliferative activity against chinese hamster V79 NTRpuro cells after 18 hrs; assay type: functional, cell-based; conditions: Cricetulus griseus, V79, 18 h
# [13] = test system: V79; experiment: Clonogenic survival of 3% V79 NTRpuro cells in co-cultures with 97% V79 NTRoua after 5 hrs by MCL assay; assay type: functional, Cricetulus griseus
# Procedure, shortened: (§2)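 Multicellular layer cocultures of 3% V79-NTRpuro activators and 97% V79oua NTR-ve targets (ouabain-resistant), exposed to prodrug for 5 h. MCLs were then trypsin-dissociated and plated in ouabain or puromycin selective media for clonogenic survival. C10 (10% survival) interpolated for activators and targets; AC/TC ratio derived. Mean with SEM or range over independent experiments.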
# [14] = test system: WiDr; experiment: Antitumor activity against human 100% WiDr NTRneo tumor cells injected in CD1 nude mouse assessed as growth delay at 560 umol/kg, ip in DMA/PEG; assay type: functional
# Procedure, shortened: (§3)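 WiDr-NTRneo tumours (100% NTR+ve, or 1:9 NTR+ve:NTR-ve mixtures) in CD-1 nude mice, given a single i.p. dose at MTD. Read-out is median growth delay to 15 mm mean diameter, plus tumours not palpable 100 days after treatment. Aziridine given at 200 µmol/kg as positive control in every experiment.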
# [15] = Solubility in alpha MEM; assay type: physicochemical
# Procedure, shortened: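 Solubility (mM) in α-MEM with 5% fetal calf serum at ambient temperature, measured by HPLC.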
# [16] = test system: V79; experiment: Antiproliferative activity against chinese hamster wild-type V79 NTR-ve cells after 18 hrs; assay type: functional, cell-based; conditions: Cricetulus griseus, V79, 18 h
# [17] = test system: V79; experiment: Clonogenic survival of 97% V79 NTRoua cells in co-cultures with 3% V79 NTRpuro cells after 5 hrs by MCL assay; assay type: functional, Cricetulus griseus; procedure, shortened: as §2
# [18] = test system: WiDr; experiment: Antiproliferative activity against human WiDr NTRneo cells after 18 hrs; assay type: functional, cell-based
# [19] = test system: EMT6; experiment: Antiproliferative activity against mouse wild type EMT6 NTR-ve cells after 18 hrs; assay type: functional, cell-based; conditions: EMT6, 18 h
# [20] = Stability in alpha MEM at 37 degC after 24 hrs; assay type: physicochemical; conditions: read-out: Stability
# Procedure, shortened: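 Percent parent compound remaining, by HPLC, after holding in α-MEM with 5% fetal calf serum at 37 °C for 24 h.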
# [21] = test system: EMT6; experiment: Antiproliferative activity against mouse EMT6 NTRpuro cells after 18 hrs; assay type: functional, cell-based; conditions: EMT6, 18 h
# [22] = test system: EMT6; experiment: Antitumor activity against mixed mouse EMT6/EMT6 NTRpuro cells injected in CD1 nude mouse assessed as cell kill at 2000 umol/kg, ip in DMSO after 18 hrs; assay type: functional
# [23] = test system: WiDr; experiment: Antitumor activity against human 100% WiDr NTRneo tumor cells injected in CD1 nude mouse assessed as growth delay at 2000 umol/kg, ip in DMSO; assay type: functional
# Procedure, shortened: (§4)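 WiDr tumors grown in CD-1 nude mice from stably NTR-transfected WiDr-NTRneo cells, either alone or mixed 1:9 with NTR-ve WiDr cells. Each mouse received a single i.p. dose. The read-out was median growth delay for tumors to reach an endpoint size of 15 mm mean diameter. Long-term controls were counted as tumors not palpable 100 days after treatment. The aziridine positive control was included in every experiment.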
# [24] = test system: WiDr; experiment: Antitumor activity against mixed human 10% WiDr NTRneo/ 90% WiDr tumor cells injected in CD1 nude mouse assessed as growth delay at 2000 umol/kg, ip in DMSO; assay type: functional; procedure, shortened: as §4
# [25] = Toxicity in ip dosed CD1 nude mouse in DMSO; assay type: organism-based; conditions: in vivo; procedure, shortened: as §1
# [26] = Toxicity in ip dosed CD1 nude mouse in DMSO/PEG; assay type: organism-based; conditions: in vivo; procedure, shortened: as §1
# [27] = test system: EMT6; experiment: Antitumor activity against mixed mouse EMT6/EMT6 NTRpuro cells injected in CD1 nude mouse assessed as cell kill at 1330 umol/kg, ip in DMSO/PEG after 18 hrs; assay type: functional
# [28] = test system: WiDr; experiment: Antitumor activity against mixed human 10% WiDr NTRneo/ 90% WiDr tumor cells injected in CD1 nude mouse assessed as growth delay at 1330 umol/kg, ip in DMSO/PEG; assay type: functional; procedure, shortened: as §3
# [29] = test system: EMT6; experiment: Antitumor activity against mixed mouse EMT6/EMT6 NTRpuro cells injected in CD1 nude mouse assessed as cell kill at 133 umol/kg, ip in DMA/PEG after 18 hrs; assay type: functional
# [30] = test system: WiDr; experiment: Antitumor activity against human 100% WiDr NTRneo tumor cells injected in CD1 nude mouse assessed as growth delay at 300 umol/kg, ip in acetate; assay type: functional; procedure, shortened: as §3
# [31] = test system: EMT6; experiment: Antitumor activity against mixed mouse EMT6/EMT6 NTRpuro cells injected in CD1 nude mouse assessed as cell kill at 300 umol/kg, ip in acetate after 18 hrs; assay type: functional
# [32] = Toxicity in ip dosed CD1 nude mouse in sodium acetate; assay type: organism-based; conditions: in vivo; procedure, shortened: as §1
structure (smiles),measurement,setting,value
O=C(NCC(O)CO)c1cc(N(CCCl)CCCl)c([N+](=O)[O-])cc1[N+](=O)[O-] (configuration not stated),Activity,[1],3500 µM
same,IC50,[2],984 µM
same,Ratio IC50,[3],79
same,LCK,[4],1.49
same,IC50,[5],1710 µM
same,IC50,[6],5.1 µM
same,logD,[7],0.93
same,Ratio IC50,[8],135
same,MTD,[9],560 µmol/kg
same,Ratio IC50,[10],327
same,Ratio IC50,[11],803
same,IC50,[12],10 µM
same,Activity,[13],95 µM
same,Activity,[14],75 days
same,solubility,[15],2900 µM
same,IC50,[16],1160 µM
same,Activity,[17],510 µM
same,IC50,[18],14 µM
same,IC50,[19],839 µM
same,remaining at 24 h,[20],100%
same,IC50,[21],1.14 µM
CS(=O)(=O)OCCN(CCOS(C)(=O)=O)c1cc(C(N)=O)c([N+](=O)[O-])cc1[N+](=O)[O-],Activity,[1],>300 µM
same,IC50,[2],24 µM
same,Ratio IC50,[3],55
same,LCK,[22],>2.6
same,IC50,[5],226 µM
same,IC50,[6],1.2 µM
same,logD,[7],-0.7
same,Ratio IC50,[8],1200
same,Ratio IC50,[10],220
same,Activity,[23],>82 days
same,Activity,[24],20 days
same,Ratio IC50,[11],755
same,IC50,[12],0.49 µM
same,Activity,[13],13 µM
same,MTD,[25],2000 µmol/kg
same,IC50,[16],536 µM
same,Activity,[17],152 µM
same,IC50,[18],0.67 µM
same,IC50,[19],189 µM
same,IC50,[21],0.32 µM
O=C(NCC(O)CO)c1cc(N(CCBr)CCBr)c([N+](=O)[O-])cc1[N+](=O)[O-] (configuration not stated),Activity,[1],675 µM
same,IC50,[2],166 µM
same,Ratio IC50,[3],313
same,MTD,[26],1330 µmol/kg
same,IC50,[5],283 µM
same,IC50,[6],0.28 µM
same,LCK,[27],>3.36
same,logD,[7],1.25
same,Ratio IC50,[8],828
same,Ratio IC50,[10],1050
same,Activity,[28],22 days
same,Ratio IC50,[11],1670
same,IC50,[12],0.34 µM
same,Activity,[13],18 µM
same,solubility,[15],1700 µM
same,IC50,[16],275 µM
same,Activity,[17],98 µM
same,IC50,[18],0.63 µM
same,IC50,[19],132 µM
same,remaining at 24 h,[20],102%
same,IC50,[21],0.08 µM
O=C(NCCO)c1cc(N(CCCl)CCCl)c([N+](=O)[O-])cc1[N+](=O)[O-],Activity,[1],>1000 µM
same,IC50,[2],666 µM
same,Ratio IC50,[3],65
same,IC50,[5],1250 µM
same,IC50,[6],5.9 µM
same,logD,[7],1.38
same,Ratio IC50,[8],59
same,MTD,[9],133 µmol/kg
same,Ratio IC50,[10],230
same,Ratio IC50,[11],386
same,IC50,[12],12 µM
same,Activity,[13],95 µM
same,solubility,[15],1000 µM
same,IC50,[16],312 µM
same,Activity,[17],210 µM
same,IC50,[18],10 µM
same,IC50,[19],570 µM
same,LCK,[29],>2.02
same,IC50,[21],1.52 µM
O=C(NCCN1CCOCC1)c1cc(N(CCCl)CCCl)c([N+](=O)[O-])cc1[N+](=O)[O-],Activity,[30],27 days
same,Activity,[1],3500 µM
same,IC50,[2],243 µM
same,Ratio IC50,[3],1.7
same,IC50,[5],383 µM
same,IC50,[6],82 µM
same,logD,[7],1.6
same,Ratio IC50,[8],1.6
same,Ratio IC50,[10],5
same,Ratio IC50,[11],8.9
same,IC50,[12],130 µM
same,Activity,[13],1500 µM
same,solubility,[15],5200 µM
same,IC50,[16],201 µM
same,Activity,[17],3000 µM
same,IC50,[18],149 µM
same,IC50,[19],242 µM
same,LCK,[31],0.07
same,remaining at 24 h,[20],100%
same,IC50,[21],30 µM
same,MTD,[32],300 µmol/kg
